Compounds with a hit are over-represented: about 1.8% of the library has one in this group of screens.
MsrA inh – inhibitors of bovine MsrA. purified bovine MsrA, absorbance read-out. inhibition, % at 15.5 µM. 360,000 tested, 0.75% active. AID 651718; in the data active = inhibition above about 4.5%;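 also: 0% = vehicle wells with enzyme and 100% = reference inhibitor wells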
MT1-MMP act inh – MT1-MMP (human) activation inhibition. P50281. HT1080 RFP-PRO-GFP cells, GFP/RFP ratio fluorescence, overnight; percent of plate control window, DMSO zero. GFP/RFP ratio change, % at 20 µM. 360,000 tested, 0.061% active;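 active = GFP/RFP ratio change of at least 30% with cell ATP level not reduced by more than half and red fluorescence within 50% of control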
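Assay system: HT1080 RFP-PRO-GFP cells | Dosing: 20 µM single dose, 1% DMSO | Incubation: Cells overnight before dosing, compound overnight, 37 °C, 5% CO2 | Evaluation: GFP/RFP fluorescence ratio | Control set: DMSO-only wells and HT1080 RFP-L50D-GFP cell wells as references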
DAGLB inh – diacylglycerol lipase beta (human) inhibition | Q8NCG7 | inhibition, % at 5.17 µM | HEK293T DAGLB membrane lysate, EnzChek fluorogenic substrate | 340,000 tested, 0.059% active; in the data active = inhibition above about 34%;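 also: 0% = enzyme with vehicle and 100% = wells lacking enzyme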
SKN-1 block – inhibitors of C. elegans SKN-1. C. elegans VP596 Pgst-4::GFP/RFP ratio, acrylamide-induced, 24 h. inhibition, % at 21.8 µM. 360,000 tested, 0.49% active. AID 624304;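 active = interference check ratio from 0.5 to 1.5 plus GFP to RFP signal ratio inhibition reaching or exceeding a fixed threshold, cut at about 30% in these data, passing the limit was not always enough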
bovine MsrA act – activates bovine MsrA enzyme; purified bovine MsrA, absorbance read-out; activation, % at 10.6 µM; 360,000 tested, 0.3% active; AID 602163; in the data active = activation above about 7.5%;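 also: 0% = vehicle and 100% = reference activator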
beta cell repl – induces beta-cell replication in MIN6 cells; MIN6 cells proliferation, ATPlite luminescence, 48 h; cells starved in 0.2% serum; 100% = growth in 10% serum; proliferation, % at 10 µM; 330,000 tested, 0.29% active; AID 2380;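 active = compounds whose signal lies at least 3.5 SD above the mean of all wells on their plate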;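 also: 0% = DMSO-treated cells in low-serum medium and 100% = 10% serum control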
An asterisk follows results filed as active.

How did CC(=O)N(C1=NCCCS1)c1ccc(F)cc1 do in these assays?
MsrA inh: 0; MT1-MMP act inh: 5; DAGLB inh: 2; SKN-1 block: 39*; bovine MsrA act: -4; beta cell repl: -3

How did CCCCCn1c(N)c(C(=O)NCCN2CCOCC2)c2nc3ccccc3nc21 do in these assays?
MsrA inh: 2; MT1-MMP act inh: -13; DAGLB inh: 0; SKN-1 block: 34*; bovine MsrA act: -1; beta cell repl: -4

How did CC(=O)OC1C(=O)OCC23CCC4(C)OC4C2OC2CC(OC(=O)C=CC=CC(=O)OCCC1C)C3(C)C21CO1 (stereo not drawn) do in these assays?
MsrA inh: 0; MT1-MMP act inh: -35; DAGLB inh: -3; SKN-1 block: 42*; bovine MsrA act: -1

Results for CCCCN1C(=O)NC(=O)C2(Cc3cc(C)ccc3N(C)C2)C1=O (stereo not drawn) ?
MsrA inh: 1; MT1-MMP act inh: -1; DAGLB inh: -1; SKN-1 block: 41*; bovine MsrA act: -2; beta cell repl: -2

Results for COc1cc(CN2C(=O)NC(=O)C3(Cc4cc(C)ccc4N(C)C3)C2=O)cc(OC)c1 (stereo not drawn) ?
MsrA inh: 1; MT1-MMP act inh: -3; DAGLB inh: 4; SKN-1 block: 14; bovine MsrA act: -2; beta cell repl: -2

How did CCC1(C)OC(c2ccccc2)=C/C(=C/C=C2C(=O)NC(=O)NC2=O)O1 (stereo not drawn) do in these assays?
MsrA inh: -1; MT1-MMP act inh: -112; DAGLB inh: 0; SKN-1 block: 48*; bovine MsrA act: -6

What do the screens show for `CCCCCCn1c(N)c(C(=O)NCCN2CCOCC2)c2nc3ccccc3nc21`?
MsrA inh: 0; MT1-MMP act inh: -6; DAGLB inh: 4; SKN-1 block: 12; bovine MsrA act: 2; beta cell repl: -5

What do the screens show for `COC(=O)C1C2c3ccccc3OC1(C)N=c1s/c(=C/c3cnn(C)c3C)c(=O)n12` (stereo not drawn)?
MsrA inh: 0; MT1-MMP act inh: 1; DAGLB inh: -7; SKN-1 block: 6; bovine MsrA act: 1; beta cell repl: -1

Results for COC(=O)C1=C(c2cccc(C#N)c2)C[C@@H]2CC[C@H]1N2C(=O)N1CCCCC1 ?
MsrA inh: -1; MT1-MMP act inh: 0; DAGLB inh: 2; SKN-1 block: 13; bovine MsrA act: -2; beta cell repl: -5

Results for CCC1(Oc2ccccc2)C(=O)NC(=O)NC1=O ?
MsrA inh: 0; MT1-MMP act inh: -4; DAGLB inh: -2; SKN-1 block: 7; bovine MsrA act: 0

What do the screens show for `CC(=O)C1C2c3ccccc3OC1(C)N=c1s/c(=C/c3cnn(C)c3)c(=O)n12` (stereo not drawn)?
MsrA inh: 8.1*; MT1-MMP act inh: -3; DAGLB inh: -1; SKN-1 block: -4; bovine MsrA act: -4; beta cell repl: -4

Results for O=C(O)c1cc[c]([Hg][Cl])cc1 ?
MT1-MMP act inh: -2; DAGLB inh: 0; SKN-1 block: 45*; bovine MsrA act: -12; beta cell repl: -2

What do the screens show for `Cc1cc(=O)oc2c(C)c(OCC(=O)N3CCN(Cc4ccccc4)CC3)ccc12`?
MsrA inh: 3; MT1-MMP act inh: -1; DAGLB inh: 3; SKN-1 block: -7; bovine MsrA act: -13; beta cell repl: -1

Results for CC(O)C1C=CC=CC(=O)OC2CC3OC4C5OC5(C)CCC4(COC(=O)C4OC4(C)C(O)CO1)C2(C)C31CO1 (stereo not drawn) ?
MsrA inh: 0; MT1-MMP act inh: -38; DAGLB inh: 1; SKN-1 block: 16; bovine MsrA act: -2

Results for COc1ccc(C(=O)O)cc1OC ?
MsrA inh: 0; MT1-MMP act inh: 1; DAGLB inh: -2; SKN-1 block: -5; bovine MsrA act: -1

How did CCN1C(=O)/C(=C/c2ccc(N(CC)CC)cc2OC)C(=O)NC1=S do in these assays?
MsrA inh: 3; MT1-MMP act inh: 0; DAGLB inh: 3; SKN-1 block: 45*; bovine MsrA act: -5; beta cell repl: -5

Screening data from PubChem.
